A short description of data set [1]: Cytotoxicity against human HDF after 72 hrs by MTS-PMS assay. Particulars: HDF cells. In short, it runs like this: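 Dermal fibroblasts cultured in DMEM/F-12 with 40% FBS and 1% pen/strep; 5000 cells/well allowed to adhere 24 h at 37 °C, 5% CO2, then treated in triplicate at varying concentrations for 72 h. Antiproliferative readout by MTS–PMS; GI50 fitted by nonlinear regression; SAHA positive control.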
In general terms: Tetrazolium assays rely on reduction of a dye to a coloured formazan, in cell work by metabolically active cells.

A further data set deals with Histone deacetylase 2 (Homo sapiens, UniProt Q92769). In words: Inhibition of human recombinant HDAC2 after 30 mins by fluorescence assay.
Data set [2] has as its target T1, Histone deacetylase 4 (Homo sapiens, UniProt P56524). Description: Inhibition of human recombinant HDAC4 at 1 uM after 30 mins by fluorescence assay. The method, boiled down: (§1)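 Human recombinant HDAC isozyme with fluorogenic kit substrate, incubated with inhibitor 30 min at 37 °C. Deacetylation stopped by developer containing trichostatin A (1 μM final), then 15 min at room temperature. Fluorescence read at excitation 360 nm, emission 460 nm; percent inhibition, IC50 from nonlinear regression over varying concentrations; SAHA control.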

The test system of a further data set is HuT78. In words: Cytotoxicity against human HUT78 cells after 72 hrs by MTS-PMS assay. In kind it is functional. The method, boiled down:
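HuT-78 maintained in Iscove's modified Dulbecco's medium, 20% FBS, 1% pen/strep, 1% L-glutamine; seeded in log phase at 50 000 cells/well, held 4 h at 37 °C, 5% CO2, then dosed in triplicate over a concentration range for 72 h. MTS–PMS readout; GI50 by nonlinear regression; SAHA positive control.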

For data set [3], the target named is T2, Protein deacetylase HDAC6 (Homo sapiens, UniProt Q9UBN7).
T2 sequence (Q9UBN7 whole entry): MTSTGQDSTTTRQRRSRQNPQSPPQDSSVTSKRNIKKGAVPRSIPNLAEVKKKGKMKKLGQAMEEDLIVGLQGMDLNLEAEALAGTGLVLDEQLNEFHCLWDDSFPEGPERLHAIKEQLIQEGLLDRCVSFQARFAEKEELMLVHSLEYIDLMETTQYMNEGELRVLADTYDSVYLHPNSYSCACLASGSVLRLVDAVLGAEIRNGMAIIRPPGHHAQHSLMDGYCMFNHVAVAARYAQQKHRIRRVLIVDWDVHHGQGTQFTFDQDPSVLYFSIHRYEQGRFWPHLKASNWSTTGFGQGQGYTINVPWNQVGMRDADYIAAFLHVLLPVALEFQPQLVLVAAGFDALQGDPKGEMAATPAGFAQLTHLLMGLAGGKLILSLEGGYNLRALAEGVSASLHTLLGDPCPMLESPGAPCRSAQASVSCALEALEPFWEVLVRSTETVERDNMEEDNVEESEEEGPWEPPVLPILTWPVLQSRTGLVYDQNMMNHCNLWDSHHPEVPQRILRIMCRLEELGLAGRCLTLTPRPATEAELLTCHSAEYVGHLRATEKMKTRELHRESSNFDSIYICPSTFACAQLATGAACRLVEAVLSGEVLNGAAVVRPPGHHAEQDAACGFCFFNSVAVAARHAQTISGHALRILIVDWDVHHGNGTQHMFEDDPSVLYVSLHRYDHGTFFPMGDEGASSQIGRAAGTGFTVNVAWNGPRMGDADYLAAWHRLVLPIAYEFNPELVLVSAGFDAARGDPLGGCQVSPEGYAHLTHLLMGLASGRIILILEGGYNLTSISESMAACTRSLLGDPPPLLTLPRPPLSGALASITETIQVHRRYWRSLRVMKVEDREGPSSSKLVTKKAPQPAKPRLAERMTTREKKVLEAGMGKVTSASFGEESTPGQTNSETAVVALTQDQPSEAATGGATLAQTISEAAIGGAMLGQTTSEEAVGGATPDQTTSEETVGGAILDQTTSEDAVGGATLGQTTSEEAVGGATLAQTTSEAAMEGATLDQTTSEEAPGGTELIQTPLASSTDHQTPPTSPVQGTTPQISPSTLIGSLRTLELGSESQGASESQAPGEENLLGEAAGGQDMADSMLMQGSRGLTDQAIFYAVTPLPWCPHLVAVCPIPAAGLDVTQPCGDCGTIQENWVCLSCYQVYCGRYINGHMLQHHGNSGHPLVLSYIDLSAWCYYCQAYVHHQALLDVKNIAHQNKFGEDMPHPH
Description: Inhibition of human recombinant HDAC6 after 30 mins by fluorescence assay.

The subject of data set [4] is HCT-116. In words: Cytotoxicity against human HCT116 cells after 96 hrs by MTS-PMS assay. In kind it is functional.
Data set [5] concerns the target T1, Histone deacetylase 4. In words: Inhibition of human recombinant HDAC4 after 30 mins by fluorescence assay. The method, boiled down:
as §1

In data set [6] the test system is HCT-116. In words: Ratio of IC50 for human HCT116 cells to IC50 for human HUT78 cells. It is filed as functional.

The structures appear in SMILES notation. pIC50: −log10 of the molar value. “And” between values parts separate entries of the source, which are not always exact repeats. Equal values may be shown once. The source made the active and inactive calls. The calls are words filed in the database; no cut-off is given here. Some results are limits rather than exact numbers.

Chain of Histone deacetylase 2 (Q92769 whole entry): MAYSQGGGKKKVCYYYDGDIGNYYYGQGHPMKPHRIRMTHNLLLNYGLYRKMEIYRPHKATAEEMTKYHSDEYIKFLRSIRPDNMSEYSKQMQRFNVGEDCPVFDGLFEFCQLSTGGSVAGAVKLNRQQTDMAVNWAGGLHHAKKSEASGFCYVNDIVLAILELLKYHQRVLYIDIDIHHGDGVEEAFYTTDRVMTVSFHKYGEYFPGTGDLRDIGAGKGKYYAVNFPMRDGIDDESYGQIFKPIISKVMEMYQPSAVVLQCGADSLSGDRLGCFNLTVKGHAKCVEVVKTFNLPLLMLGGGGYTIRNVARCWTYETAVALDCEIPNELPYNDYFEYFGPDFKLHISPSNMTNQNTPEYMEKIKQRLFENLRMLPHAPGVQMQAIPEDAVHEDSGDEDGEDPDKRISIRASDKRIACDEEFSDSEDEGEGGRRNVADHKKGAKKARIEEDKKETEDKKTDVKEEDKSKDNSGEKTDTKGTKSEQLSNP
T1 sequence (P56524 whole entry): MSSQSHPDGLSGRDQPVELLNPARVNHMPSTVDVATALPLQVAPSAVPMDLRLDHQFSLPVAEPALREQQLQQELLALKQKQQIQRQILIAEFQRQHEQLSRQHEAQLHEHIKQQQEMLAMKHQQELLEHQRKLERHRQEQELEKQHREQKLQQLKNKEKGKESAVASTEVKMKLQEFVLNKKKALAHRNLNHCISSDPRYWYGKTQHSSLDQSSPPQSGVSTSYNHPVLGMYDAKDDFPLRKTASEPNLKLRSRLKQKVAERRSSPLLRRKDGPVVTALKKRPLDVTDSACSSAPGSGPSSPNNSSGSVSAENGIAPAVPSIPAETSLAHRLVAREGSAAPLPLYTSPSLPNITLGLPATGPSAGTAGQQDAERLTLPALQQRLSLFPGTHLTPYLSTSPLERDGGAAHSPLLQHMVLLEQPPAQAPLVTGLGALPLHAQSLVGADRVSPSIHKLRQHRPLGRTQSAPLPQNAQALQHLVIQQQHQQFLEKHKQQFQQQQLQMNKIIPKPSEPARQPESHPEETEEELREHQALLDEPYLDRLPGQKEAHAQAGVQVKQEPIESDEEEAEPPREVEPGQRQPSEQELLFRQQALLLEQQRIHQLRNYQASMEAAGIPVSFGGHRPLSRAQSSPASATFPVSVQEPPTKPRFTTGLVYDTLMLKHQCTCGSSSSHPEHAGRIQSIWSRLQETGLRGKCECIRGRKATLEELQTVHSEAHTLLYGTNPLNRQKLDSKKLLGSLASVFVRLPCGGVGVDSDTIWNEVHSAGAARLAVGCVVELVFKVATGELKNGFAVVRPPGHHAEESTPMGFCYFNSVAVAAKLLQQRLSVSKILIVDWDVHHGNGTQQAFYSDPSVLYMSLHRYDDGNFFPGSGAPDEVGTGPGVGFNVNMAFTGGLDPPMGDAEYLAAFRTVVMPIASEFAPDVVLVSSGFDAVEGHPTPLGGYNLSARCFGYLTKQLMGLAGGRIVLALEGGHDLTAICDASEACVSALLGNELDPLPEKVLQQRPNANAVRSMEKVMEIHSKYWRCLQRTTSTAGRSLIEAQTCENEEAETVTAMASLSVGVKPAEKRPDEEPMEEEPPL

What is called GI50 is the concentration giving 50% growth inhibition. For orientation: pIC50 means the IC50 on a negative log10 scale, so that one unit is a factor of ten. Take `O=C(CCCC(=O)NCCc1ccccc1)NO`: the GI50 at 72 h in data set [1] was > 100000 nM. The pIC50 at Histone deacetylase 2 was 8.46; in data set [3] it was 6.41; at Histone deacetylase 4 [5], < 6.00. The inhibition entry on Histone deacetylase 4 [2] was “Active”. Also, the GI50 in the data set with HuT78 (Homo sapiens, HuT78, 72 h) came to 700 nM; with HCT-116 [4] (Homo sapiens, HCT-116, 96 h), 2300 nM.
For `CCOC(=O)NCCCC(=O)NCCc1ccccc1`, the GI50 at 72 h in data set [1] was > 100000 nM. Further, the pIC50 at Histone deacetylase 2 is 9.95 and 9.92; in data set [3], 6.36; at Histone deacetylase 4 [5], < 6.00. In addition, the inhibition entry on Histone deacetylase 4 [2] is “Active”. The GI50 in the data set with HuT78 worked out at 1400 nM; with HuT78 (Homo sapiens, HuT78, 72 h) it was 1300 nM; with HCT-116 [4] it was 29400 nM; in the data set on HCT-116 [4] (Homo sapiens, HCT-116, 96 h), 28300 nM. Moreover, in the data set with HCT-116 [6], the “Ratio IC50” value was determined as 20.

These data come from ChEMBL document CHEMBL3085682, “Santacruzamate A, a potent and selective histone deacetylase inhibitor from the Panamanian marine cyanobacterium cf. Symploca sp” (J Nat Prod, 2013).
